How the values were obtained:
[1] = molecular target: Prostaglandin G/H synthase 1 (Homo sapiens, UniProt P23219); assay: Inhibitory activity against human prostaglandin G/H synthase 1 in platelet-rich plasma measured by the presence of thromboxane A2
Summary of the method: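 Human peripheral blood drawn into heparin; platelet-rich plasma collected by centrifugation (200×g, 20 min, room temperature) and diluted 1:20 in 0.9% NaCl. Compound or vehicle preincubated 15 min at 37 °C, then stimulated with calcium ionophore A-23187 (free acid) for 15 min at 37 °C, then chilled on ice 5 min. Supernatant thromboxane B2 measured by radioimmunoassay.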

[2] = molecular target: T1, Prostaglandin G/H synthase 2 (Homo sapiens, UniProt P35354); assay: Inhibitory activity against human prostaglandin G/H synthase 2 in ECV-304 cells measured by the presence of PGE-2; type: cell-based
T1 sequence (P35354 whole entry): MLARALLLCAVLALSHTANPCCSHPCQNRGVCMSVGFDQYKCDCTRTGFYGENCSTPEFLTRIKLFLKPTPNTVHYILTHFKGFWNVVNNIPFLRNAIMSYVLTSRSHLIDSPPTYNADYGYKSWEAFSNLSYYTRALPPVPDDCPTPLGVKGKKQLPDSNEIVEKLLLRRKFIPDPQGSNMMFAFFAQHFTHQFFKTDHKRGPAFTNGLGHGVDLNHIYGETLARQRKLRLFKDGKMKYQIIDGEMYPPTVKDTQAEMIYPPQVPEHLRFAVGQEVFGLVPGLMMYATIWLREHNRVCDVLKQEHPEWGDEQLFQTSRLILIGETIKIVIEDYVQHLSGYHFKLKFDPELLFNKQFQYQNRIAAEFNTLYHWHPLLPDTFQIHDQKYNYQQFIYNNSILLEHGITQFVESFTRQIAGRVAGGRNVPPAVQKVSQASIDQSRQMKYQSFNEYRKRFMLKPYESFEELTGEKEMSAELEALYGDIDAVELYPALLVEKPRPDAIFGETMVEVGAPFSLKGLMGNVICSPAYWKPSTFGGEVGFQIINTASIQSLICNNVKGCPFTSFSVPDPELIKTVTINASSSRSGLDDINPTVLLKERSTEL

Chain of Prostaglandin G/H synthase 1 (P23219 whole entry): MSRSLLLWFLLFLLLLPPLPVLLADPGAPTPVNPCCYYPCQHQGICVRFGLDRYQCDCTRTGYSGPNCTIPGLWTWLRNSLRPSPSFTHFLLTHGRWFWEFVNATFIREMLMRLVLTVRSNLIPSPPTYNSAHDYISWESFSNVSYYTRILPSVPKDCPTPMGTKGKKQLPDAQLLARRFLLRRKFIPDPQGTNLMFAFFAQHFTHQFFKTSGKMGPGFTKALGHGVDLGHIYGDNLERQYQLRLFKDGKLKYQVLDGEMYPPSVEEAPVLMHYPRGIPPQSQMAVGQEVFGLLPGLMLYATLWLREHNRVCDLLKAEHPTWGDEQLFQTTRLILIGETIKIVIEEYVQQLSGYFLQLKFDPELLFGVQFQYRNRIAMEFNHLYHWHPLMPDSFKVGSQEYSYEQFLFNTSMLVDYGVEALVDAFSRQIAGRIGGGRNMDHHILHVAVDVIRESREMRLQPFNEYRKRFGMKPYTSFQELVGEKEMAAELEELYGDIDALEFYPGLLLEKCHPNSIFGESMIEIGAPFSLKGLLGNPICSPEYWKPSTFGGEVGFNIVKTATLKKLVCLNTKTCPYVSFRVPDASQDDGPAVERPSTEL

SMILES	IC50 [1] [µM]	IC50 [2] [nM]
O=C(NNc1ccc(Cl)cc1)c1ccc(Cl)cc1	> 10	340
COc1ccc(-n2nc(-c3ccc(Cl)cc3)c3c2CCC(N(O)C(C)=O)C3)cc1 (configuration not stated)	> 10	2400
Cc1ccc(NNC(=O)c2ccccc2)cc1	> 10	330
Clc1ccc(-c2nn(-c3ccc(Cl)cc3)c3c2CCC3)cc1	> 10	> 10000
COc1ccc(NNC(=O)c2ccc(Cl)cc2)cc1	> 10	130
COc1ccc(C(=O)NNc2ccc(Cl)cc2)cc1	> 10	470
Cc1ccc(-n2nc(-c3ccc(Cl)cc3)c3c2CCCCC3)cc1	> 10	
COc1ccc(-n2nc(-c3ccc(Cl)cc3)c3c2CCC(NOC(C)=O)C3)cc1 (configuration not stated)	> 10	> 10000
COc1ccc(-n2nc(-c3ccc(Cl)cc3)c3c2CCC(O)C3)cc1 (configuration not stated)	> 10	460
CS(=O)(=O)c1ccc(-n2nc(-c3ccc(F)cc3)c3c2CCCC3)cc1	> 10	> 10000
CS(=O)(=O)c1ccc(-n2nc(-c3ccc(Cl)cc3)c3c2CCCC3)cc1	> 10	> 10000
CS(=O)(=O)c1ccc(NNC(=O)c2ccccc2)cc1	> 10	> 10000
O=C(NNc1ccccc1)c1ccc(Cl)cc1	> 10	330
c1ccc(-c2nn(-c3ccccc3)c3c2CCC3)cc1	> 10	
COc1ccc(NNC(=O)c2ccccc2)cc1	> 10	180
CS(=O)(=O)c1ccc(NNC(=O)c2ccc(Cl)cc2)cc1	> 10	> 10000
Clc1ccc(-c2nn(-c3ccc(Cl)cc3)c3c2CCCCC3)cc1	> 10	
COc1ccc(-n2nc(-c3ccc(Cl)cc3)c3c2CCCCC3)cc1	> 10	
COc1ccc(-n2nc(-c3ccc(Cl)cc3)c3c2CCC(F)C3)cc1 (configuration not stated)	> 10	
COc1ccc(C(=O)NNc2ccccc2)cc1	> 10	> 10000
Cc1ccc(NNC(=O)c2ccc(Cl)cc2)cc1	> 10	10
O=C(NNc1ccccc1)c1ccccc1	> 10	10000
O=C(NNc1ccc(Cl)cc1)c1ccccc1	> 10	530
CS(=O)(=O)c1ccc(-n2nc(-c3ccc(Cl)cc3)c3c2CCCCC3)cc1		> 10000

Reference: ChEMBL document CHEMBL1133431, “1,3-Diarylcycloalkanopyrazoles and diphenyl hydrazides as selective inhibitors of cyclooxygenase-2” (Bioorg Med Chem Lett, 2000)
